The record followed here is ChEMBL document CHEMBL1153578, “Synthesis and evaluation of anti-tumor activities of N4 fatty acyl amino acid derivatives of 1-beta-arabinofuranosylcytosine” (Eur J Med Chem, 2009).

The test system of series [1] is CCRF S-180. In words: Antitumor activity against mouse S180 cells xenografted in ip dosed Kunming mouse assessed as tumor growth inhibition after 7 days. It is filed as functional. The gist of the method:
(§1)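 Kunming mice received 0.2 mL of S180 cells (passaged in mouse abdomen, harvested day 8, 2.0 × 10⁷/mL) and were randomized into groups of 10. Compounds were given at 7.8 mmol/L in 0.5% CMC-Na (solution or suspension), 0.2 mL i.p. daily for 7 days. Mice were then sacrificed and tumors weighed. Inhibition = (mean control weight − mean treated weight)/mean control weight × 100%.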

For series [2], the system named is CCRF S-180. In words: Antitumor activity against mouse S180 cells xenografted in ip dosed Kunming mouse assessed as tumor weight after 7 days. It is filed as functional. A digest of the protocol:
as §1

In a further series the test system is HeLa. In words: Cytotoxicity against human HeLa cells after 48 hrs by MTT assay. It is filed as functional, cell-based. The gist of the method:
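HeLa cells were grown in DMEM with 10% FBS and penicillin/streptomycin, seeded at 5 × 10⁴/mL, and treated with 0.5, 1.0, 5.0, 10 and 50 of compound in PBS with 4% DMSO, in triplicate. MTT (5 mg/mL) was added for 4 h at 37 °C without centrifugation, then supernatant removed and formazan dissolved in DMSO. Read at 570 nm (reference 630 nm) with survival normalized to medium-blanked control; IC50 = concentration causing 50% cell death.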

A further series deals with HL-60. In words: Cytotoxicity against human HL60 cells after 48 hrs by MTT assay. It counts as functional, cell-based. Particulars: HL-60, 48 h. A digest of the protocol: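 HL-60 cells were grown in RPMI 1640 with 10% FBS and penicillin/streptomycin, seeded at 5 × 10⁴/mL, and exposed to 5 concentrations (0.01–1.00) in PBS with 4% DMSO, in triplicate. MTT was added at 5 mg/mL for 4 h at 37 °C. Plates were centrifuged (1000 r/min, 10 min), supernatant discarded, and crystals dissolved in DMSO. Read at OD 570/630 nm, blank-corrected against control; IC50 = concentration giving 50% cell death.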

Series [3] can be described thus: Lipophilicity, log P of the compound. It is filed as physicochemical. Particulars: octanol/water.

Consider `CCCCCCCCCCCCCC(=O)N[C@H](C(=O)Nc1ccn([C@H]2O[C@@H](CO)[C@H](O)[C@H]2O)c(=O)n1)C(C)C`, for which the TGI with CCRF S-180 [1] was 8.4%. Also, the Activity with CCRF S-180 [2] was found to be 1.163 g. In addition, the IC50 is 26 µM in the series on HeLa and 32300 nM with HL-60. The compound further had a logP in series [3] of 0.9.
For `CCCCCCCCCC(=O)N[C@@H](CCSC)C(=O)Nc1ccn([C@H]2O[C@@H](CO)[C@H](O)[C@H]2O)c(=O)n1` the same measures were 25.6%, 0.944 g, 3 µM, 280 nM and 0.68.
Take `Nc1ccn([C@@H]2O[C@H](CO)[C@@H](O)[C@@H]2O)c(=O)n1` [CYTARABINE]: the IC50 with HeLa is 464 µM; with HL-60, 118 nM.
For the compound `CCCCCCCCCCCCCCCCCC(=O)N[C@@H](CCSC)C(=O)Nc1ccn([C@H]2O[C@@H](CO)[C@H](O)[C@H]2O)c(=O)n1`, the inhibition of tumour growth (TGI) in the series with CCRF S-180 [1] is recorded as 65.5%. Also, the Activity in the series with CCRF S-180 [2] is 0.438 g. The IC50 is 9 µM in the series on HeLa and 803 nM with HL-60. For the same compound, the logP in series [3] is 1.09.
For `CCCCCCCCCCCCCCCCCC(=O)N[C@@H](CCC(=O)O)C(=O)Nc1ccn([C@H]2O[C@@H](CO)[C@H](O)[C@H]2O)c(=O)n1` the same measures were 12.9%, 1.106 g, 19 µM, 1140 nM and 0.5.
For `CCCCCCCCCCCCCC(=O)N[C@@H](CCCNC(=N)N)C(=O)Nc1ccn([C@H]2O[C@@H](CO)[C@H](O)[C@H]2O)c(=O)n1`, in the series on CCRF S-180 [1], the TGI was determined as 39.2%. Besides, the Activity in the series with CCRF S-180 [2] is listed as 0.773 g. Also, the values for the IC50 with HeLa and with HL-60 were 32 µM and 405 nM, respectively. This compound also showed a log partition coefficient (logP) in series [3] of 0.45.
The matching figures for `CCCCCCCCCCCCCC(=O)N[C@@H](CCSC)C(=O)Nc1ccn([C@H]2O[C@@H](CO)[C@H](O)[C@H]2O)c(=O)n1`: 37.6%, 0.793 g, 8.02 µM, 272 nM and 0.88.
On to `CCCCCCCCCCCCCCCCCC(=O)N[C@@H](Cc1ccc(O)cc1)C(=O)Nc1ccn([C@H]2O[C@@H](CO)[C@H](O)[C@H]2O)c(=O)n1`, for which the tumour growth inhibition (TGI) in the series on CCRF S-180 [1] is given as 16.5%. Besides, in the series with CCRF S-180 [2], the Activity was 1.06 g. The figures for the concentration for half-maximal inhibition (IC50) in the series on HeLa and in the series on HL-60 were 10 µM and 1150 nM, respectively. Further, the log partition coefficient (logP) in series [3] was found to be 0.97.
Turning to `CCCCCCCCCC(=O)N[C@@H](Cc1ccc(O)cc1)C(=O)Nc1ccn([C@H]2O[C@@H](CO)[C@H](O)[C@H]2O)c(=O)n1`, in the series on CCRF S-180 [1], the inhibition of tumour growth (TGI) came out at 19.1%. The Activity with CCRF S-180 [2] is 1.028 g. Besides, the IC50 stood at 1 µM in the series with HeLa and 2980 nM with HL-60. Further, the lipophilicity (logP) in series [3] was 0.81.
The matching figures for `CCCCCCCCCC(=O)N[C@@H](CCC(=O)O)C(=O)Nc1ccn([C@H]2O[C@@H](CO)[C@H](O)[C@H]2O)c(=O)n1`: 15.6%, 1.072 g, 5 µM, 1860 nM and -0.28.
For the compound `CCCCCCCCCCCCCCCCCC(=O)N[C@H](C(=O)Nc1ccn([C@H]2O[C@@H](CO)[C@H](O)[C@H]2O)c(=O)n1)C(C)C`, in the series with CCRF S-180 [1], the TGI is reported as 58.9%. The Activity in the series with CCRF S-180 [2] is listed as 0.523 g. In addition, the values for the half-maximal inhibitory concentration (IC50) with HeLa and in the series with HL-60 were 13 µM and 31900 nM, respectively. For the same compound, the logP in series [3] worked out at 0.91.
For the compound `CCCCCCCCCCCCCC(=O)N[C@@H](Cc1ccc(O)cc1)C(=O)Nc1ccn([C@H]2O[C@@H](CO)[C@H](O)[C@H]2O)c(=O)n1`, the tumour growth inhibition (TGI) with CCRF S-180 [1] is 11.4%. In the series on CCRF S-180 [2], the Activity stood at 1.125 g. Further, the IC50 in the series with HeLa worked out at 39.1 µM; with HL-60 it was 1710 nM. In series [3], this compound showed a logP of 0.9.
Consider `CCCCCCCCCCCCCCCCCC(=O)N[C@@H](CCCNC(=N)N)C(=O)Nc1ccn([C@H]2O[C@@H](CO)[C@H](O)[C@H]2O)c(=O)n1`, for which, in the series on CCRF S-180 [1], the tumour growth inhibition (TGI) was 8.1%. For the same compound, the Activity in the series on CCRF S-180 [2] is 1.168 g. The results for the IC50 in the series with HeLa and with HL-60 were 12.1 µM and 1700 nM, respectively. In addition, in series [3], the logP is 0.61.
The matching figures for `CCCCCCCCCC(=O)N[C@@H](CCCNC(=N)N)C(=O)Nc1ccn([C@H]2O[C@@H](CO)[C@H](O)[C@H]2O)c(=O)n1`: 15.7%, 1.071 g, 6 µM, 584 nM and 0.76.
For `CCCCCCCCCCCCCC(=O)N[C@@H](CCC(=O)O)C(=O)Nc1ccn([C@H]2O[C@@H](CO)[C@H](O)[C@H]2O)c(=O)n1` the same measures were 24.6%, 0.958 g, 41 µM, 502 nM and 0.25.
The matching figures for `CCCCCCCCCC(=O)N[C@H](C(=O)Nc1ccn([C@H]2O[C@@H](CO)[C@H](O)[C@H]2O)c(=O)n1)C(C)C`: 7%, 1.181 g, 4.99 µM, 2040 nM and 0.78.
